{"source": "ChEMBL document CHEMBL1139390", "about": "“Synthesis and biological studies of different duocarmycin based glycosidic prodrugs for their use in the antibody-directed enzyme prodrug therapy” (J Med Chem, 2009)", "key": {"[1]": {"test_system": "A549", "assay": "Cytotoxicity against human A549 cells after 24 hrs in presence of cleaving enzyme by HTCFA", "type": "functional, cell-based", "conditions": "A549, 24 h", "method_in_brief": "(§1)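 Clonogenic (HTCFA) assay on adherent A549 cells seeded in triplicate at 10^2–10^5 cells per well; after 24 h, medium replaced by serum-free UltraCulture and cells exposed 24 h to 6–8 concentrations from fresh DMSO solutions (final DMSO 1%).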"}, "[2]": {"assay": "Stability in ultraculture medium after 24 hrs by HPLC-MS", "type": "physicochemical", "conditions": "read-out: Stability", "method_in_brief": "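Compound held in UltraCulture medium at 37 °C for 24 h. The fraction remaining was quantified by HPLC-MS peak area (AUC) on a C12 reversed-phase column.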"}, "[3]": {"test_system": "A549", "assay": "Cytotoxicity against human A549 cells after 24 hrs by HTCFA", "type": "functional, cell-based", "conditions": "A549, 24 h", "method_in_brief": "as §1"}, "[4]": {"test_system": "A549", "assay": "Ratio of IC50 for human A549 cells to IC50 for human A549 cells in presence of cleaving enzyme", "type": "functional", "method_in_brief": "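QIC50 is the IC50 of the prodrug alone divided by its IC50 with the cleaving glycosidase present. Both values come from the 24 h exposure A549 clonogenic assay with 9–10 days of outgrowth and methylene blue colony counts.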"}}, "data": [{"smiles": "C[C@@H](Cl)[C@@H]1CN(C(=O)c2cc3cc(OCCN(C)C)ccc3[nH]2)c2cc(O[C@@H]3O[C@H](CO)[C@H](O)[C@H](O)[C@H]3O)c3ccccc3c21", "values": [{"measurement": "IC50", "setting": "[1]", "value": 0.8, "unit": "nM"}, {"measurement": "remaining at 24 h", "setting": "[2]", "value": 27, "unit": "%"}, {"measurement": "IC50", "setting": "[3]", "value": 3600, "unit": "nM"}, {"measurement": "Ratio IC50", "setting": "[4]", "value": 4800}]}, {"smiles": "C[C@H]1[C@@H]2CN(C(=O)c3cc4cc(OCCN(C)C)ccc4[nH]3)C3=CC(=O)c4ccccc4[C@@]312", "values": [{"measurement": "IC50", "setting": "[3]", "value": 0.75, "unit": "nM"}]}, {"smiles": "C[C@@H](Cl)[C@@H]1CN(C(=O)c2cc3cc(OCCN(C)C)ccc3[nH]2)c2cc(O)c3ccccc3c21", "values": [{"measurement": "IC50", "setting": "[3]", "value": 0.75, "unit": "nM"}]}]}
